Experimental data reported in publication PMC5114201 (Drugs in R&D, 2016).
Ends that are not written are not given here.

Tests used:
[1] = Vital signs after single oral dose, phase I study; type: in vivo, human; conditions: 24 h post dose, healthy subjects, mean ± SD, n = 4
In short: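 In cohorts of four drug and two placebo (sterile water) subjects, a single oral solution was taken at 08:00 after an overnight fast, followed by 200 ml water. Blood pressure, heart rate, pulse oximetry, temperature and breathing rate were recorded pre-dose and at 0.25–24 h post dose. Values were reported as mean ± SD (range) and compared against placebo.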

Caco-2 monolayer = conditions: cited from earlier work
[2] = Urinalysis, phase I study; type: in vivo, human; conditions: healthy subjects, n = 4
In short: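 Healthy volunteers were randomized within each dose cohort to oral drug solution in sterile water (four subjects) or sterile-water placebo (two subjects). They fasted from midnight, were dosed at 08:00 and had no food for 2 h afterwards. Urinalysis was done before dosing and 24 h after. Dipstick-type read-outs were compared with normal ranges or indications.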

Safety and tolerability = type: in vivo, human; conditions: healthy subjects, 12-lead ECG at 1, 3, 6 and 12 h post dose, all cohorts
In short: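 Single-blind, randomized, placebo-controlled dose escalation in healthy adults. Each cohort of six had four on drug and two on sterile-water placebo. Drug was dissolved in sterile water and drunk standing, then 200 ml water, at 08:00 after fasting from midnight. A 12-lead ECG was taken pre-dose and at 1, 3, 6 and 12 h. Vital signs and clinical laboratory tests were also monitored.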

[3] = intravenously administered into rats; ref unpublished preclinical toxicological data; cited from earlier work
[4] = 0.08 mg/kg single oral dose, 0 h pre dose (baseline)
[5] = 0.08 mg/kg single oral dose, 24 h post dose
[6] = 0.7 mg/kg single oral dose, 0 h pre dose (baseline)
[7] = 0.7 mg/kg single oral dose, 24 h post dose

For “RVYIHPFHL [DAA-I, Des-aspartate-angiotensin I]”, the “Blood pressure, diastolic” value ([1]; 0.08 mg/kg single oral dose) was 68 ± 5 mmHg, the “Blood pressure, systolic” value ([1]; 0.08 mg/kg single oral dose) was 120 ± 4 mmHg and the “Blood pressure, diastolic” value ([1]; 0.7 mg/kg single oral dose) was 67 ± 7 mmHg. The “Blood pressure, systolic” value ([1]; 0.7 mg/kg single oral dose) was 114 ± 7 mmHg, the “Transport across Caco-2 monolayer” value (Caco-2 monolayer) was “cross the Caco-2 monolayer via passive diffusion” and the Urine bilirubin [2, 4] was “Negative”. For the same sequence, the Urine glucose [2, 4] was “Normal”, the Urine haemoglobin [2, 4] was “Negative” and the Urine ketones [2, 4] was “Negative”. The Urine nitrite [2, 4] was “Negative”, the Urine protein [2, 4] was “Negative” and the Urine urobilinogen [2, 4] was “Normal”. The Urine bilirubin [2, 5] was “Negative”, the Urine glucose [2, 5] was “Normal” and the Urine haemoglobin [2, 5] was “Negative”. The Urine ketones [2, 5] was “Negative”, the Urine nitrite [2, 5] was “Negative” and the Urine protein [2, 5] was “Negative”. For the same sequence, the Urine urobilinogen [2, 5] was “Normal”, the Urine bilirubin [2, 6] was “Negative” and the Urine glucose [2, 6] was “normal”. The Urine haemoglobin [2, 6] was “Negative”, the Urine ketones [2, 6] was “Negative” and the Urine nitrite [2, 6] was “Negative”. For the same sequence, the Urine protein [2, 6] was “Negative”, the Urine urobilinogen [2, 6] was “Normal” and the Urine bilirubin [2, 7] was “Negative”. The Urine glucose [2, 7] was “normal”, the Urine haemoglobin [2, 7] was “Negative” and the Urine ketones [2, 7] was “Negative”. The Urine nitrite [2, 7] was “Negative”, the Urine protein [2, 7] was “Negative” and the Urine urobilinogen [2, 7] was “Normal”. For the same sequence, the ECGs (Safety and tolerability) was “normal” and the “Time to degradation by plasma enzymes” value [3] was 2 to 5 min.
